GalR3 antag – GalR3 antagonists in HEK293 cells, primary screen, cell-based, fluorescence readout; HEK293 GalR3-CNG cAMP membrane potential fluorescence; galR3 body fused to GalR1 C-terminus; Galanin receptor type 3 (Homo sapiens), O60755; AID 651719, 2012; 360,000 tested, 0.44% active; inhibition, % at 3 µM;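 active = inhibition above the screen-wide average plus 3 SD, cut at about 13% in these data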;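 also: forskolin and galanin both at EC90 stimulate the cells; cAMP rise reported by CNG channel membrane potential dye signal; 0% = forskolin plus galanin with DMSO and 100% = forskolin alone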
Target sequence (O60755 1-299 limits assumed): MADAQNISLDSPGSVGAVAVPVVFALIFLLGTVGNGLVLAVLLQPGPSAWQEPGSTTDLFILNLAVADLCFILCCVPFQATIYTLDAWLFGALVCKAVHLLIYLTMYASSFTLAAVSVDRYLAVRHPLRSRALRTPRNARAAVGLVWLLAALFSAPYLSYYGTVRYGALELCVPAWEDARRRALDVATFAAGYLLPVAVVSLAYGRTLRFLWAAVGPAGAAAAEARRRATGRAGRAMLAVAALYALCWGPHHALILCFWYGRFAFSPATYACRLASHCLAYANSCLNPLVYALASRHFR
OX1R antag-1 – OX1R (HCRTR1) antagonists, primary screen, fluorescence, CHO/OX1R cells, Fluo-8 calcium, orexin A; Fluo-8 calcium fluorescence; inhibition, % at 5 µM; 330,000 tested, 0.43% active;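 active = inhibition above its plate's threshold, mean inhibition of all tested compounds on the plate plus 3 SD, cut at about 37% in these data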;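 also: 0% = orexin A challenge wells and 100% = SB-334867-A antagonist wells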
CHO parental Ca – ATP-evoked calcium signal inhibitors, parental CHO, primary screen, counter-screen for OX1R antagonist project, cell-based, fluorescence, Fluo-8 calcium dye. parental CHO-K1, ATP-induced calcium, Fluo-8 fluorescence. inhibition, % at 5.6 µM. 330,000 tested, 0.63% active. AID 463079, 2010;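 active = inhibition above that plate's mean sample inhibition plus 3 SD, cut at about 26% in these data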;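 also: 0% = ATP-challenged DMSO wells and 100% = DMSO wells without ATP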
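material = parental CHO cells | also added = ATP as calcium-mobilizing challenge | dosing = single point at 5.6 µM | detection = intracellular calcium via Fluo-8 no-wash fluorescent dye | read-out = % inhibition | benchmarks = low control ATP plus DMSO, high control DMSO only | repeats = one well per compound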
OX1R antag-2 – antagonists of human orexin 1 receptor (OX1R); Orexin/Hypocretin receptor type 1 (Homo sapiens), O43613; 330,000 tested, 1.8% active; inhibition, % at 6.6 µM; OX1R-expressing cells, FRET antagonist read-out; in the data active = inhibition mostly above about 38%, no sharp cut-off; inactive = mostly below about 40%;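 also: 0% = agonist challenge alone and 100% = reference antagonist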
GPR7 antagonist – GPR7 receptor antagonists, primary screen, cell-based, fluorescence, single concentration; inhibition, % at 4.4 µM; Neuropeptides B/W receptor type 1 (Homo sapiens), P48145; GPR7-expressing cells, fluorescence antagonist assay; 290,000 tested, 1.1% active; AID 1861, 2009; in the data active = inhibition above about 16%, passing the limit was not always enough;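 also: cells stimulated with the agonist NPW; 0% = agonist with vehicle and 100% = vehicle without agonist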
Target sequence (P48145 whole entry, looked up): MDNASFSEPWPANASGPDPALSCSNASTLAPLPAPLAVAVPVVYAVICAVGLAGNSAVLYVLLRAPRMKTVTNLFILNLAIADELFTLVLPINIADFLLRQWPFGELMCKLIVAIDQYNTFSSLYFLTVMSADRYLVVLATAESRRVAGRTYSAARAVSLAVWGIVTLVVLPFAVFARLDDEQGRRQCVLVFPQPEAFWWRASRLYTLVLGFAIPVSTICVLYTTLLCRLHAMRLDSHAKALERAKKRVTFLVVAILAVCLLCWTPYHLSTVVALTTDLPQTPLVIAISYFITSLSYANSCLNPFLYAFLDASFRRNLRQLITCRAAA
GPR7 antag conf – GPR7 receptor antagonists, confirmation, cell-based, fluorescence, single concentration. shares compounds with GPR7 antagonist. inhibition, % at 4.4 µM. 2,400 tested, 52% active. GPR7-expressing cells, calcium fluorescence antagonist mode; in the data active = inhibition above about 24%;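 also: stimulated with the GPR7 agonist NPW; 0% = agonist plus vehicle and 100% = vehicle alone without agonist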
MCHR1 antagonist – MCHR1 antagonists in cells, counter-screen for GPR7 antagonist project, cell-based, fluorescence, human; shares compounds with GPR7 antagonist; MCHR1-expressing cells, fluorescence antagonist assay; inhibition, % at 4.4 µM; 2,400 tested, 62% active; AID 2148, 2009; in the data active = inhibition above about 22%;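 also: 0% = vehicle with agonist and 100% = vehicle without agonist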
Starred values were filed as active, the others as inactive. In the library only some 3.1% were active in any assay of this set; here they are far more common.

Results for Cc1cc(CN(C)Cc2ccc(OCC(O)CN(C)Cc3ccccc3)cc2)on1 (stereo not drawn) ?
GalR3 antag: 1.9; OX1R antag-1: -31.4; CHO parental Ca: -12.9; OX1R antag-2: 6.9; GPR7 antagonist: 13.7

How did CC1Sc2ccc(S(=O)(=O)N3CCN(c4ccccc4)CC3)cc2NC1=O (stereo not drawn) do in these assays?
GalR3 antag: -9.3; OX1R antag-1: -28.1; CHO parental Ca: 9.9; OX1R antag-2: 6.8; GPR7 antagonist: 39.1*; GPR7 antag conf: 18.2; MCHR1 antagonist: 26.1*

Results for COC(=O)c1cc2c(c3c4ccccc4n(S(C)(=O)=O)c13)C(=O)N(Cc1ccccc1)C2 ?
GalR3 antag: -7.6

What do the screens show for `CNCCC(Oc1ccc(C(F)(F)F)cc1)c1ccccc1` (stereo not drawn)?
GalR3 antag: -3.6; OX1R antag-1: -4.6; CHO parental Ca: 1.4; OX1R antag-2: 4.1; GPR7 antagonist: 16.9

How did CCCc1noc2c1/C(=N\O)CC(c1ccccc1)C2 (stereo not drawn) do in these assays?
GalR3 antag: -3.9; OX1R antag-1: -2.2; CHO parental Ca: 8.9; OX1R antag-2: 29.0; GPR7 antagonist: 22.9*; GPR7 antag conf: 41.0*; MCHR1 antagonist: 22.8*

Results for CC(C)C[C@@H]1COc2cc(N3CCOCC3)ccc2S(=O)(=O)N1 ?
GalR3 antag: -5.8

What do the screens show for `Cc1c(Br)ccc(NC(=O)Cn2nc(-c3cccs3)ccc2=O)c1C`?
GalR3 antag: -6.0; OX1R antag-1: 0.1; CHO parental Ca: -22.5; OX1R antag-2: 54.6*; GPR7 antagonist: 13.0

Results for Cc1c(C(=O)c2ccc(Br)cc2)c(=O)n(C)c(=O)n1C ?
GalR3 antag: 4.4; OX1R antag-1: -14.1; CHO parental Ca: 3.2; OX1R antag-2: 3.3; GPR7 antagonist: -0.1

How did C[C@H](O)[C@@H]1C(=O)N2CCc3c([nH]c4c(-c5ccccc5)cccc34)[C@@H]2C[C@@H]1N(C)C(=O)/C=C/c1ccccc1 do in these assays?
GalR3 antag: -5.7

What do the screens show for `Nc1ncnc(N)c1NC(=O)c1ccccc1`?
GalR3 antag: -6.9

Results for O=C(NCc1ccccc1)[C@@H]1CCCN1C(=O)[C@@H](NS(=O)(=O)c1ccc(F)cc1F)c1ccccc1 ?
GalR3 antag: -8.2

How did Cc1cccc(NC(=S)NC(=O)Cc2ccccc2)c1C do in these assays?
GalR3 antag: -9.7; GPR7 antagonist: 24.3*; GPR7 antag conf: 33.8*; MCHR1 antagonist: 17.6

What do the screens show for `O=C(Nc1ccc(F)cc1)c1nc(S(=O)(=O)Cc2ccccc2)ncc1Cl`?
GalR3 antag: -0.1; OX1R antag-1: 30.3; CHO parental Ca: 26.3; OX1R antag-2: 33.8; GPR7 antagonist: 16.2

Results for CCN(CC(=O)NCCCN1CCOCC1)S(=O)(=O)c1ccc(Cl)cc1 ?
GalR3 antag: -1.8; OX1R antag-1: -18.0; CHO parental Ca: -0.4; OX1R antag-2: 17.3; GPR7 antagonist: -12.8

What do the screens show for `CC(C)C(=O)N1CCN(c2ccccc2NC(=O)c2ccc([N+](=O)[O-])o2)CC1`?
GalR3 antag: -11.0; OX1R antag-1: -23.8; CHO parental Ca: -22.2; OX1R antag-2: 61.2*; GPR7 antagonist: 35.0*; GPR7 antag conf: 27.6*; MCHR1 antagonist: 21.3

What do the screens show for `CCOc1ccccc1NC(=O)C(OC(=O)c1ccccc1)c1ccccc1` (stereo not drawn)?
GalR3 antag: -4.5; OX1R antag-1: 0.1; CHO parental Ca: 52.9*; OX1R antag-2: 17.7; GPR7 antagonist: -6.0

What do the screens show for `CN(CC(=O)NCc1ccc(F)cc1)CC(=O)Nc1ccc(Cl)c(C(F)(F)F)c1`?
GalR3 antag: -2.3; OX1R antag-1: 57.3*; CHO parental Ca: 67.2*; OX1R antag-2: 34.1; GPR7 antagonist: 28.5*; GPR7 antag conf: 26.7*; MCHR1 antagonist: 61.1*

Results for COc1cc(CNC(=O)c2cc(-c3cc(Cl)ccc3C)n[nH]2)cc(OC)c1 ?
GalR3 antag: -5.1

Results for CCCN1C(=O)CC(c2ccc(OC)c(OC)c2)C1=O (stereo not drawn) ?
GalR3 antag: -8.1

What do the screens show for `CC1CCN(C(=O)COC(=O)CSc2ccc(C(N)=O)cc2[N+](=O)[O-])CC1`?
GalR3 antag: 1.1; OX1R antag-1: -17.8; CHO parental Ca: -17.8; OX1R antag-2: 63.1*

How did Cc1nc2cc(NC(=O)N(C)c3ccc4ccccc4c3)ccc2o1 do in these assays?
GalR3 antag: -2.0; OX1R antag-1: -10.6; CHO parental Ca: -9.3; OX1R antag-2: 20.9; GPR7 antagonist: 32.4*; GPR7 antag conf: 11.4; MCHR1 antagonist: 26.1*

How did CC(C)(C)S(=O)(=O)N1C[C@@H]2C(=C(CCO)C[C@@H]3C(=O)N(c4ccccc4)C(=O)[C@@H]32)[C@H]1CCO do in these assays?
GalR3 antag: -6.0

How did CN(C)CCNC(=O)c1cc2c(s1)-c1ccc(Cl)cc1SC2 do in these assays?
GalR3 antag: -14.3; GPR7 antagonist: 69.1*; GPR7 antag conf: 93.0*; MCHR1 antagonist: 93.5*

Results for CCCCNC(=O)c1ccc2nc(CC)c(N(CC)CCOC)n2c1 ?
GalR3 antag: -0.3

Results for COc1ccc(OC)c(-c2nn(-c3ccccc3)cc2C(=O)NC2(C)CCS(=O)(=O)C2)c1 (stereo not drawn) ?
GalR3 antag: -2.8

What do the screens show for `CC(C)CCCN1C(Nc2ccccc2)=NC[C@@H]1Cc1ccccc1`?
OX1R antag-1: -38.5; CHO parental Ca: -30.4; OX1R antag-2: 17.2; GPR7 antagonist: 35.8*; GPR7 antag conf: 31.0*; MCHR1 antagonist: 24.3*

Results for C=CCN(C(=O)c1cccc(C(F)(F)F)c1)C1(C(=O)Nc2ccccc2)CCN(C(C)C)CC1 ?
GalR3 antag: -7.2; OX1R antag-1: -38.1; CHO parental Ca: -22.6; OX1R antag-2: 9.6; GPR7 antagonist: 18.4*

How did CCOC(=O)[C@@H]1CSCCS(=O)(=O)N1C(=O)[C@H](CC(C)C)NC(=O)OC(C)(C)C do in these assays?
GalR3 antag: -7.8

Screening results as filed in PubChem BioAssay.
